Published values of several laboratories.
Protocols differ between the studies behind these lines.
EGFR: Epidermal growth factor receptor (EGFR, Homo sapiens, UniProt P00533)
EGFR L858R/T790M: Epidermal growth factor receptor (EGFR, Homo sapiens, UniProt P00533, L858R/T790M)
EGFR G719C: Epidermal growth factor receptor (EGFR, Homo sapiens, UniProt P00533, G719C)
EGFR del747-752/P753S: Epidermal growth factor receptor (EGFR, Homo sapiens, UniProt P00533, del747-752/P753S)
EGFR T790M: Epidermal growth factor receptor (EGFR, Homo sapiens, UniProt P00533, T790M)
EGFR L861Q: Epidermal growth factor receptor (EGFR, Homo sapiens, UniProt P00533, L861Q)
EGFR del746-750: Epidermal growth factor receptor (EGFR, Homo sapiens, UniProt P00533, del746-750)

| Structure (SMILES) | target | observed | mode | method | concentration | quantity | value |
| --- | --- | --- | --- | --- | --- | --- | --- |
| CC(C)[C@@H]1NC(=O)[C@H](CCCNC(=N)N)NC(=O)[C@H](Cc2ccc(O)cc2)NC(=O)[C@H](C(C)C)NC(=O)[C@H](C(C)C)NC(=O)[C@H](CCCNC(=N)N)NC(=O)[C@H](CC(=O)O)NC(=O)[C@H](CC(=O)O)NC(=O)[C@H](C)NC(=O)[C@H](Cc2ccc(O)cc2)NC(=O)[C@H](Cc2ccc(O)cc2)NC(=O)[C@H](Cc2ccccc2)NC(=O)[C@@H](Cc2ccc(O)cc2)NC(=O)CSC[C@@H](C(=O)NCC(N)=O)NC(=O)[C@H](C)NC1=O | EGFR | binding |  | SPR |  | kon | 166000 M⁻¹ s⁻¹ |
| O=C(Nc1cnn(-c2csc(C(=O)NC3COC3)c2)c1)Nc1ccccc1Cl | EGFR | enzyme activity | inhibitor |  | 5 µM | remaining activity | 99.7% |
| N#CCCc1ccc2c(c1)-c1[nH]c3ccc([N+](=O)[O-])cc3c1CC(=O)N2 | EGFR | cell-free assay |  |  | 0.5 µM | remaining signal | 94.4% |
| CN(C)C1CCN(CC#Cc2nn(C3CCCC3)c3nc(NCc4ccccc4)ncc23)C1 (stereo not shown) | EGFR | enzyme activity | inhibitor | FRET | 0.1 µM | inhibition | 14% |
| Cc1ccc(NC(=O)c2ccc(C)c(C(F)(F)F)c2)cc1C#Cc1nn(C2CCC(O)CC2)c2ncnc(N)c12 (stereo not shown) | EGFR | cell-free assay |  |  | 10 µM | remaining signal | 11% |
| C=CC(=O)Nc1cc(Nc2nc(N3CCc4sccc4C3)c3cccnc3n2)c(OC)cc1N1CCN(CCO)CC1 | EGFR L858R/T790M | enzyme activity | inhibitor | ELISA | 0.1 µM | inhibition | 2% |
| CC(C)[C@@H]1NC(=O)[C@H](CCCNC(=N)N)NC(=O)[C@H](Cc2ccc(O)cc2)NC(=O)[C@H](C(C)C)NC(=O)[C@H](C(C)C)NC(=O)[C@H](CCCNC(=N)N)NC(=O)[C@H](CC(=O)O)NC(=O)[C@H](CC(=O)O)NC(=O)CCNC(=O)[C@H](Cc2ccc(O)cc2)NC(=O)[C@H](Cc2ccc(O)cc2)NC(=O)[C@H](Cc2ccccc2)NC(=O)[C@@H](Cc2ccc(O)cc2)NC(=O)CSC[C@@H](C(=O)NCC(N)=O)NC(=O)[C@H](C)NC1=O | EGFR | binding |  | SPR |  | kon | 192000 M⁻¹ s⁻¹ |
| COc1cc(Nc2c(C#N)cnc3cc(OCCCN4CCN(C)CC4)c(OC)cc23)c(Cl)cc1Cl | EGFR | cell-free assay |  |  | 0.5 µM | remaining signal | 3.84% |
| Cc1nc(C2CCN(C(=O)c3ccc(OC(F)(F)F)cc3N)CC2)c2ncc(N3CCN(C)CC3)cc2n1 | Epidermal growth factor receptor (EGFR, Homo sapiens, UniProt P00533, A750P/del747-749) | cell-free assay |  | competition with immobilised ligand | 1 µM | remaining binding | 70% |
| Cc1ccc(C(=O)NCc2ccsc2)cc1C#Cc1cn(C(C)C)c2ncnc(N)c12 | Epidermal growth factor receptor (EGFR, Homo sapiens, UniProt P00533, L858R) | enzyme activity | inhibitor |  | 1 µM | activity vs control | 56% |
| COc1cc2ncnc(Nc3ccc(Oc4ccccc4)c(C)c3C)c2cc1OC | EGFR L858R/T790M | enzyme activity | inhibitor |  | 1 µM | inhibition | 17% |
| Cc1ccc(C(=O)Nc2ccc(CN3CCN(C)CC3)c(C(F)(F)F)c2)cc1C#Cc1cnc2cccnn12 | EGFR G719C | cell-free assay |  |  | 23.5 nM | remaining signal | 88% |
| COc1ccc2c(O[C@@H]3C[C@H]4C(=O)N[C@]5(C(=O)O)CC5/C=C\CCCCC[C@H](NC(=O)OC5CCCC5)C(=O)N4C3)cc(-c3csc(NC(=O)C(C)C)n3)nc2c1C (stereo partly shown) | EGFR del747-752/P753S | cell-free assay |  | competition with immobilised ligand | 1 µM | remaining binding | 81% |
| Nc1ncnc2occ(-c3ccc(NC(=O)Nc4cc(C(F)(F)F)ccc4F)cc3)c12 | EGFR T790M | cell-free assay |  |  | 20 µM | remaining signal | 12% |
| O=C(Nc1cccc(Nc2cc(Nc3cccc(C(F)(F)F)c3)ncn2)c1)C1CC1 | EGFR | cell-free assay |  |  | 0.5 µM | remaining signal | 5.82% |
| O=C(NCc1ncc(C(F)(F)F)cc1Cl)c1ccc2c(c1)C1(CCS(=O)(=O)CC1)[C@@H](C1CC1)N2S(=O)(=O)c1ccc(F)cc1 | Epidermal growth factor receptor (EGFR, Homo sapiens, UniProt P00533, del747-750/T751S) | cell-free assay |  | competition with immobilised ligand | 1 µM | remaining binding | 79% |
| COc1cc2ncnc(Nc3ccc(Oc4ccccc4)cc3C)c2cc1OC | EGFR L861Q | enzyme activity | inhibitor |  | 1 µM | inhibition | 76% |
| COc1cc(-c2cc(-c3ccc(N4CCNCC4)cc3)cnc2N)cc(OC)c1OC | EGFR L861Q | enzyme activity | inhibitor |  | 1 µM | inhibition | 33% |
| CN(CCCC(F)(F)F)c1nccc(-c2cnn3ncccc23)n1 | EGFR | binding |  |  | 1 µM | remaining binding | 86% |

| Structure (SMILES) | target | observed | mode | method | concentration | quantity | value |
| --- | --- | --- | --- | --- | --- | --- | --- |
| c1nc2c(Nc3ccc4c(c3)OCCO4)nc(Nc3ccc4c(c3)OCCO4)nc2[nH]1 | EGFR | enzyme activity | inhibitor |  | 10 µM | activity vs control | 3.5% |
| COc1cc(N(C)CCN(C)C)c(NC(=O)/C=C/C(C)C)cc1Nc1nc(Nc2cnn(C)c2)c2sccc2n1 | EGFR L858R/T790M | enzyme activity | inhibitor | ELISA | 0.1 µM | inhibition | 34.6% |
| Cc1cc(NC(=O)c2cccc3cc(-c4cccc5[nH]nc(N)c45)ccc23)ccc1F | EGFR L861Q | enzyme activity | inhibitor |  | 0.1 µM | activity vs control | 95% |
| Cc1ccc(Nc2nccc(N(C)c3ccc4c(C)n(C)nc4c3)n2)cc1S(N)(=O)=O | EGFR | cell-free assay |  |  | 0.5 µM | remaining signal | 91% |
| CCC(=O)N[C@H]1CC[C@@H](C(=O)N(C)c2ccc(-c3nc4ccccc4o3)cc2)C1 | EGFR del747-752/P753S | cell-free assay |  | competition with immobilised ligand | 1 µM | remaining binding | 79% |
| N[C@@H]1CCN(c2nccc(-c3cnn4ncccc34)n2)C1 | EGFR del746-750 | binding |  |  | 1 µM | remaining binding | 100% |
| CC/C(=N\NC(=O)NCc1cccc(O)c1)c1ccc(O)c(C)c1O | Epidermal growth factor receptor (EGFR, Homo sapiens, UniProt P00533, del746-750/T790M) | enzyme activity | inhibitor |  | 0.1 µM | inhibition | -0.8% |
| CN(C)c1nccc(-c2cnc3ncccn23)n1 | EGFR del746-750 | binding |  |  | 1 µM | remaining binding | 60% |
| Cc1cnc(NC2CCOCC2)nc1-n1cnc(C(=O)NC(CN)c2cc(F)cc(Cl)c2)c1 (stereo not shown) | EGFR L858R/T790M | enzyme activity | inhibitor | radiometric | 1 µM | remaining activity | 109% |
| C[C@@H]1CCN(c2nccc(-c3cnn4ncccc34)n2)C1 | EGFR G719C | binding |  |  | 1 µM | remaining binding | 87% |
| O=C(O)[C@@H]1[C@@H](Cn2nnc3ccccc3c2=O)CC[C@H]1C(=O)c1ccc(OCCC2CCOCC2)cc1 | EGFR T790M | cell-free assay |  | competition with immobilised ligand | 1 µM | remaining binding | 94% |
| CCC(=O)Nc1cc(Nc2nc(N3CCc4sccc4C3)c3cccnc3n2)c(OC)cc1N(C)C | EGFR L858R/T790M | enzyme activity | inhibitor | ELISA | 0.1 µM | inhibition | 6% |
| Cn1nc(C(=O)NCc2ccc(C(=O)O)cc2)cc1-c1ccc2[nH]ccc2c1 | Epidermal growth factor receptor (EGFR, Homo sapiens, UniProt P00533, del752-759) | cell-free assay |  | competition with immobilised ligand | 0.1 µM | remaining binding | 94% |
| CC(C)(C)c1nc2c(s1)c1nc(N)ncc1c1ccc(NS(=O)(=O)c3c(F)cccc3F)c(F)c12 | EGFR | enzyme activity | inhibitor | radiometric | 1 µM | remaining activity | 104% |
| CN([C@@H]1CCc2c(CC(=O)O)c3cc(S(C)(=O)=O)ccc3n2C1)S(=O)(=O)c1ccc(F)cc1 | EGFR L858R/T790M | cell-free assay |  | competition with immobilised ligand | 1 µM | remaining binding | 100% |
| F[C@@H]1CCN(c2nccc(-c3cnn4ncccc34)n2)C1 | EGFR G719C | binding |  |  | 1 µM | remaining binding | 100% |
| CCCCN(CCCC)C(=O)CN1C[C@@H](c2cc(OC)c3c(c2)OCO3)[C@H](C(=O)O)[C@H]1CC(C)(C)CCC | EGFR del747-752/P753S | cell-free assay |  | competition with immobilised ligand | 1 µM | remaining binding | 75.9% |
| C=CC(=O)Nc1cc(Nc2nc(N3CCc4sccc4C3)c3cccnc3n2)c(OC)cc1N(C)CCN(C)C | EGFR L858R/T790M | enzyme activity | inhibitor | ELISA | 0.1 µM | inhibition | 19.2% |
